In ChEMBL document CHEMBL1136410, “Design, synthesis, and biological evaluation of angiogenesis inhibitors: aromatic enone and dienone analogues of curcumin” (2003):

Tests used:
[1] = In vitro percent inhibition of […] murine endothelial cell proliferation garnered from C57BL/6 mice infected with ectotropic virus at 3 ug/mL; assay type: functional; settings: Mus musculus
Summary of the method: (§1)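 SVR cells (C57BL/6 murine endothelial cells immortalized with SV40 large T and activated H-ras) plated at 10,000/well on gelatinized wells. Grown 24 h at 37 °C, 10% CO2, in 5% DMEM. Medium then replaced with fresh 5% DMEM containing 3 or 6 µg/mL compound (from 1 mg/mL DMSO stocks) for 72 h. Surviving trypsinized cells Coulter-counted; percent inhibition versus DMSO control.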

[2] = In vitro percent inhibition of […] murine endothelial cell proliferation garnered from C57BL/6 mice infected with ectotropic virus at 6 ug/mL; assay type: functional; settings: Mus musculus; summary of the method: as §1

Compound	inhibition at 3 µg/mL [1] [%]	inhibition at 6 µg/mL [2] [%]
O=C(/C=C/c1ccccc1)c1ccc2ccccc2c1	92.2	94.7
O=C(/C=C/c1c(Cl)cccc1Cl)/C=C/c1c(Cl)cccc1Cl	87.1	90.4
O=C(/C=C/c1ccccc1)c1ccccc1 [CHALCONE]	92.8	94.4
O=C(/C=C/c1ccccc1)/C=C/c1ccccc1	96.6	97.7
COc1cc(/C=C2\CCC/C(=C\c3ccc(O)c(OC)c3)C2=O)ccc1O [CYCLOVALONE]	90.1	96
O=C1/C(=C/c2ccccn2)CCC/C1=C\c1ccccn1	92.9	96.7
O=C1/C(=C/c2ccccc2)CCC/C1=C\c1ccccc1 [2,6-DIBENZYLIDENECYCLOHEXANONE]	94.4	97.7
O=C(/C=C/c1c(Cl)cccc1Cl)c1ccccc1	92.9	97.5
O=C(/C=C/c1ccccn1)c1ccccc1 [WR-190433]	89.1	96.9
Cc1ccc(C(=O)/C=C/c2c(Cl)cccc2Cl)cc1	98.2	98.1
